High-throughput results as filed in PubChem BioAssay.
Most compounds without a hit are left out; they make up all but 2.3% or so of the library.
ABCG2 inh: human ABCG2 inhibition, ABCB1 as counter-screen. IgMXP3 cells, JC-1 efflux, flow cytometry. 190,000 tested, 0.1% active. inhibition, % at 6.6 µM. Q9UNQ0;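 active = inhibition above 80%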
Target sequence (Q9UNQ0 whole entry, looked up): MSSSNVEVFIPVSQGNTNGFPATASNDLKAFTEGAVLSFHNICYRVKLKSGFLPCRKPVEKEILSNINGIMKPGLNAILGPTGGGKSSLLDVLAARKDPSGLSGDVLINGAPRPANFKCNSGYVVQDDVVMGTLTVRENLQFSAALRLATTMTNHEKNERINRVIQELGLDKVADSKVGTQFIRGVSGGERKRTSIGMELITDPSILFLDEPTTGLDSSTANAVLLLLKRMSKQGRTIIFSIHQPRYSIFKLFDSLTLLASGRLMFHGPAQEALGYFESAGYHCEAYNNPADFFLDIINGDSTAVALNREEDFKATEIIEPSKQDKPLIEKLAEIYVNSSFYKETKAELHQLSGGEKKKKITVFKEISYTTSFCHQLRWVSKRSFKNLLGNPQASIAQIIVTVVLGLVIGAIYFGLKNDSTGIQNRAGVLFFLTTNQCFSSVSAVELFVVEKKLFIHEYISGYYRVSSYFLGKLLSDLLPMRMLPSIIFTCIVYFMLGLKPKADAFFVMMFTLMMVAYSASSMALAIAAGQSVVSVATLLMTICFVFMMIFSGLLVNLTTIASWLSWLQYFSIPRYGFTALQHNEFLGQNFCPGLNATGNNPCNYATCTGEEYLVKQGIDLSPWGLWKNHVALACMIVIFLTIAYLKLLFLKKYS
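Assay system – ABCG2 IgMXP3 and barcoded ABCB1 CCRF-Adr cell mix · Input – 3 million cells/mL in well · Reagent – JC-1 fluorescent substrate · Compound – single test compound dose, 6.6 µM final · Timing – 10 min exposure at 25 °C with rotation, no wash · Detection – flow cytometry of retained JC-1 fluorescence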
sdo1 growth: compounds rescuing growth of sdo1-depleted yeast, bone marrow failure model | z-score at 10 µM | 140,000 tested, 0.21% active | S. cerevisiae sdo1-depleted JHY4D growth rescue, OD600 30 h; hits give high values; pdr5 snq2 efflux-pump mutant strain | AID 817;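 active = z-score above 3 at both the 24 hr and the 30 hr optical density reads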
Autophagy HCS: autophagy modulation, high-content screen; 190,000 tested, 0.98% active; calls only at 10 µM (by protocol); MEF GFP-LC3 puncta imaging; test concentration mostly 10 µM; AID 463193;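 active = percentage of spot-positive cells more than 3 SD above its plate mean, without a fluorescence outlier flag or 80% toxicity; inconclusive = no clear call, values can overlap the other calls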
ABCB1 inh: human ABCB1 inhibition, ABCG2 as counter-screen; P08183; CCRF-Adr cells, JC-1 efflux, flow cytometry; inhibition, % at 6.6 µM; 190,000 tested, 0.067% active; AID 1326; in the data active = inhibition above about 40%;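 also: higher value means more JC-1 retained so stronger ABCB1 efflux block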
ROMK mod: human ROMK K+ channel modulation, primary screen. B-score at 10 µM. Tet-inducible ROMK, thallium flux fluorescence; actives lie on both sides. P48048. 130,000 tested, 2% active. AID 1918;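 active = signal ratio slope over the read window, or its plate-corrected B-score, at least 3 SD from the plate mean, either direction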;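 also: B-score of the F/F0 ratio slope over 7 to 12 s after thallium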
Ins promoter up: MIN6 insulin promoter up-regulation; AID 1625; 190,000 tested, 0.3% active; MIN6 insulin promoter-GFP reporter, high-content imaging; hits give high values; z-score at 5 µM;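 active = z-score above 3 at 5 µM with at least 500 cells counted in the well; inconclusive = wells under 500 cells, flagged as cytotoxic or low count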
Numbers stand for hits; i = inactive; ? = inconclusive; nt = no result given; + = active, no number.

SMILES	ABCG2 inh	sdo1 growth	Autophagy HCS	ABCB1 inh	ROMK mod	Ins promoter up
COc1ccc(-c2nc(CN3CCCCC3c3nccn3C)c(C)o2)c(C)c1C (stereo not drawn)	i	nt	i	i	i	i
COc1ccc(-n2cc3c(-c4cccc(Br)c4)nnc(C)c3n2)cc1	i	i	+	i	i	i
Cc1ccc(N2CC(C(=O)Nc3nccs3)CC2=O)cc1Cl (stereo not drawn)	i	i	+	i	i	nt
N#C/C(C(=O)Oc1ccccc1)=C1/Nc2ccccc2-c2ccccc21	i	i	+	i	nt	i
CCc1nnc(NC(=O)Cc2cc(OC)c(OC)c(OC)c2)s1	i	nt	i	i	i	i
Cc1cnc(NC(=O)c2sc(Nc3ccccc3)nc2N)o1	nt	nt	nt	nt	i	i
N=c1c2c(-c3ccccc3)c(-c3ccccc3)n(Cc3ccco3)c2ncn1CCN1CCOCC1	i	i	+	i	nt	i
COc1ccc(-c2ncncc2-c2csc(C)n2)c(O)c1	i	i	+	i	i	i
COc1ccc(OC)c(Nc2ncnc3c2cnn3-c2cccc(C)c2)c1	i	i	+	i	i	i
CC(C)C(=O)N1CCC2(CC1)Oc1ccc(Cl)cc1C(=O)C21CC(c2cccnc2)=NO1 (stereo not drawn)	nt	nt	nt	nt	nt	i
Cc1cc(C)c(C#N)c(SCC2COc3ccccc3O2)n1 (stereo not drawn)	i	i	i	i	nt	3.5
CC(NC(=O)/C(C#N)=C1\N=C(NC(=O)c2cccs2)c2ccccc21)c1ccccc1 (stereo not drawn)	i	i	i	i	nt	4
CC(C)CC(C(=O)NC1CCCC1)N(Cc1ccc2c(c1)OCO2)C(=O)c1snc(C(N)=O)c1N (stereo not drawn)	i	nt	i	i	i	i
O=C(/C=C/c1ccccc1)Nc1scc(-c2ccccc2)c1C(=O)O	i	nt	+	i	i	i
COc1ccc(Nc2nc3c(C)cccc3cc2C#N)c(OC)c1	i	i	+	i	i	i
Cc1ccc(Nc2ccc(NCc3ccccc3)nn2)cc1C	i	i	i	i	i	i
CN(c1cccc(Cl)c1)S(=O)(=O)c1cccc(C(=O)NC2=NCCS2)c1	i	i	i	i	nt	3.5
O=C(NCC(=O)N(c1cccc(F)c1)C(C(=O)NC1CCCC1)c1cccnc1)c1cccs1 (stereo not drawn)	i	nt	i	i	i	i
C/C(=C\C(=O)c1ccc(Cl)cc1)Nc1ccc(N2CCOCC2)cc1	i	i	+	i	i	i
NC(=O)CSc1nnc(Cn2c(=O)sc3ccccc32)n1-c1ccccc1	i	i	i	i	nt	i
CC(=O)Nc1ccc(NC2=C/C(=N/S(=O)(=O)c3cccs3)c3ccccc3C2=O)cc1	i	nt	+	i	i	?
Cc1c(Cl)cccc1N=c1c([N+](=O)[O-])nn(-c2ccccc2)n1O	i	i	+	i	i	nt
CC(=O)/C(=N\Nc1ccc(C)cc1)Sc1nncn1C	i	i	+	i	i	i
NC(=O)c1ccccc1NC(=O)c1ccccc1Cl	nt	nt	nt	nt	nt	i
CN(c1cccc(Cl)c1)S(=O)(=O)c1cccc(C(=O)Nc2nc3ccccc3[nH]2)c1	i	i	i	i	nt	i
SMILES	ABCG2 inh	sdo1 growth	Autophagy HCS	ABCB1 inh	ROMK mod	Ins promoter up
COc1ccc(/C=N/NC(=O)CCNc2n[nH]c(=O)[nH]c2=O)c(OC)c1	i	nt	+	i	i	i
COc1ccc(N2CC(C(=O)Nc3cc(C)ccn3)CC2=O)cc1 (stereo not drawn)	nt	nt	nt	nt	i	i
CSc1c(-c2ccccn2)c(N)nn1C(=O)C1CCC1	nt	nt	nt	nt	nt	i
COc1ccc(/C=C2\SC(=S)N(CC(=O)N3CCN(C)CC3)C2=O)cc1	nt	nt	nt	nt	nt	i
CN(C)c1ccc(C(=O)Nc2ccc(CN3CCS(=O)(=O)CC3)cc2)cc1	nt	nt	nt	nt	i	i
COC(=O)c1sc(S(=O)(=O)NCCC(=O)O)c(C(=O)OC)c1C	i	nt	i	i	i	i
Cc1ccc(-c2oc3ccccc3c(=O)c2O)cc1	i	i	+	i	nt	i
COc1ccc(C=C2C(=O)c3ccccc3C2=O)cc1O	i	nt	i	i	i	i
OC1(c2ccccc2F)CCN(Cc2nnnn2Cc2ccc(F)cc2)CC1	i	nt	i	i	i	i
CCN1/C(=C/c2cc[n+](CCCS(=O)(=O)[O-])c3ccccc23)Sc2ccccc21	i	nt	i	i	i	6.1
S=C(NCC1CCCO1)N1CCN(Cc2ccccc2Cl)CC1 (stereo not drawn)	i	nt	i	i	i	i
CC1(C)Cc2nc3sc4c(SCC(=O)NCc5ccco5)ncnc4c3cc2CO1	i	i	i	i	nt	i
O=C(CC12CC3CC(CC(C3)C1)C2)NCC(=O)N1CCc2ccccc2C1	i	i	i	i	i	3.34
CCCc1[nH]nc2c1C(c1ccc(OC)c(CSC3=NCCS3)c1)C(C#N)=C(N)O2 (stereo not drawn)	i	i	i	i	-3.1	i
c1ccc(Cn2nnc3c(NCc4ccc5c(c4)OCO5)nc(C4CC4)nc32)cc1	i	i	+	i	nt	i
O=C1/C(=N\S(=O)(=O)c2cccs2)C([n+]2cccc(Cc3ccccc3)c2)=C([O-])c2ccccc21	nt	nt	nt	nt	nt	6.82
CCOC(=O)Nc1ccc(S(=O)(=O)Nc2nccc(C)n2)cc1	i	i	i	i	nt	nt
NC(=O)c1c(NC(=O)C2COc3ccccc3O2)sc2c1CCN(Cc1ccccc1)C2 (stereo not drawn)	i	nt	+	i	i	i
Oc1ccc(/C=N/NC(=S)NCc2ccco2)cc1	i	i	i	i	nt	i
O=C(COC(=O)c1cccnc1Cl)c1ccc2c(c1)OCCO2	i	nt	i	i	i	i
CCN(C)c1ccc(/C=N\n2nnnc2N)cc1	i	i	+	i	nt	i
CN(C)c1ccc(/C=C/c2ccncc2)cc1	i	i	i	i	nt	i
O=S(=O)(NCc1ccccc1F)c1cccc(S(=O)(=O)N2CCOCC2)c1	i	nt	i	i	nt	i
O=C(O)/C=C/c1cccc2c1OCCO2	nt	nt	nt	nt	i	i
CCNCC(=O)Nc1ccc(N2CCOCC2)cc1	i	nt	+	i	i	i
SMILES	ABCG2 inh	sdo1 growth	Autophagy HCS	ABCB1 inh	ROMK mod	Ins promoter up
Cc1ccc(NC(=O)CCN2CCN(C/C=C/c3ccccc3)CC2)cc1	i	i	i	i	nt	i
O=C1N/C(=C/c2ccc(N3CCCC3)cc2)C(=O)N1c1ccccc1	i	i	+	i	i	i
COc1cccc(/C=N/NC(=O)CCn2cnc3ccccc32)c1	nt	nt	nt	nt	nt	3.7
Cc1nc2cc(C(=O)OCC(=O)NC3CCS(=O)(=O)C3)ccc2n1-c1ccccc1 (stereo not drawn)	i	i	i	i	i	nt
O=C(NCc1ccccc1)/C(=C/c1ccco1)NC(=O)c1ccco1	i	nt	i	i	i	i
Cc1cc(/C([O-])=C(/C(=S)Nc2ccc(F)cc2)[n+]2ccccc2)c(C)n1Cc1ccccc1Cl	i	nt	i	i	i	i
Cc1ccc(C)n1CCN1CCN(CC(=O)Nc2cc(C(F)(F)F)ccc2Cl)CC1	i	i	+	i	nt	i
O=[N+]([O-])c1ccc(N/N=C\c2cccn2-c2ccccc2)nc1	i	i	+	i	i	i
Cc1ccc(N2C(=O)C(F)(F)C2c2ccccc2)cc1 (stereo not drawn)	i	nt	i	i	nt	i
